Here are results for 11 compounds from ChEMBL document CHEMBL1687940, “Quinazoline sulfonamides as dual binders of the proteins B-cell lymphoma 2 and B-cell lymphoma extra long with potent proapoptotic cell-based activity” (J Med Chem, 2011).

The target in assay [1] is Induced myeloid leukemia cell differentiation protein Mcl-1 (Homo sapiens, UniProt Q07820). Briefly: Displacement of wild type mBimBH3 from Mcl-1 by solution competition assay.
Assay [2] relates to MEF. Briefly: Cytotoxicity against mouse mcl-1 deficient MEF cells after 24 hrs by Cell titer glo assay in presence of 10% serum. In kind it is functional, cell-based. The essentials:
(§1)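 Wild-type (mcl-1 fl/fl) or Mcl-1-deficient mouse embryonic fibroblasts kept in high-glucose DME with asparagine, 2-mercaptoethanol and 10% FCS. Exposed to compound 24 h in medium with 1% or 10% FCS. […] Means ± SEM of three independent experiments.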
For orientation: Cellular ATP, detected with luciferase, serves as a proxy for viable cell number.

The next assay addresses T1, Bcl-2-like protein 2 (Homo sapiens, UniProt Q92843).
T1 sequence (Q92843 whole entry): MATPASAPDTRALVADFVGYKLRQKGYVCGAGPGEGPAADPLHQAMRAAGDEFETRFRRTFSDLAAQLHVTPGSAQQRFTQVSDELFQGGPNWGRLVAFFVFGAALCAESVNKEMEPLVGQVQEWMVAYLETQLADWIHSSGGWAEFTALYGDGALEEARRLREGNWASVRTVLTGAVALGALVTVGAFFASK
Briefly: Displacement of wild type mBimBH3 from human Bcl-w by solution competition assay.

For assay [3], the system named is MEF. Briefly: Cytotoxicity against mouse MEF cells expressing mcl-1 fl/fl after 24 hrs by Cell titer glo assay in presence of 1% serum. In kind it is functional, cell-based. Summed up: as §1
The test system of assay [4] is MEF. Briefly: Cytotoxicity against mouse MEF cells expressing mcl-1 fl/fl after 24 hrs by Cell titer glo assay in presence of 10% serum. In kind it is functional, cell-based. The essentials: as §1
Assay [5] addresses Apoptosis regulator Bcl-2 (Homo sapiens, UniProt P10415). Briefly: Displacement of wild type mBimBH3 from human Bcl-2 by solution competition assay.
The test system of assay [6] is MEF. Briefly: Cytotoxicity against mouse mcl-1 deficient MEF cells after 24 hrs by Cell titer glo assay in presence of 1% serum. In kind it is functional, cell-based. The essentials: as §1
Assay [7] deals with T2, Bcl-2-like protein 1 (Homo sapiens, UniProt Q07817). Briefly: Displacement of biotinylated Bim-BH3 from GST-tagged Bcl-Xl by AlphaScreen competitive assay. Summed up: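 Titration into a mix of GST-tagged Bcl-xL ΔC25 (0.6 nM final) and biotinylated Bim BH3-26 peptide (5.0 nM final), with anti-GST acceptor and streptavidin donor beads (15 μg/mL each). Protein–acceptor and peptide–donor pairs were preincubated 30 min, then added in turn, 4 h at room temperature. DMSO 1.0% final.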
T2 sequence (Q07817 whole entry): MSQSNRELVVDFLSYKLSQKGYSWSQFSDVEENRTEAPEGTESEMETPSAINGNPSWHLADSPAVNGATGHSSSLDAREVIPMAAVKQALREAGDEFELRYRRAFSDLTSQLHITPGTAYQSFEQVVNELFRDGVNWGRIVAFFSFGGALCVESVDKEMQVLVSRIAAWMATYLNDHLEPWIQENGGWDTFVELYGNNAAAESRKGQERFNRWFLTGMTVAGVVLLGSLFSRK

The test system of a further assay is NCI-H889. Briefly: Cytotoxicity against human NCI-H889 after 48 hrs by MTS assay in presence of 10% human serum. In kind it is functional, cell-based. The note with it: NCI-H889, 48 h. The essentials: (§2)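 Treated 48 h in medium with 10% human serum. Each concentration run in duplicate, at least three separate times. Viability read by MTS proliferation assay.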
In general terms: Tetrazolium dyes change colour on reduction, which living cells bring about.

For the next assay, the system named is NCI-H1963. Briefly: Cytotoxicity against human NCI-H1963 after 48 hrs by MTS assay in presence of 10% human serum. The format is functional, cell-based. Conditions: NCI-H1963, 48 h. The essentials:
as §2

A short description of assay [8]: Cytotoxicity against human NCI-H146 after 48 hrs by MTS assay in presence of 10% human serum. The format is functional. Conditions: NCI-H146, 48 h. Summed up: as §2
Assay [9] deals with MEF. Briefly: Cytotoxicity against mouse mcl-1 deficient MEF cells after 24 hrs by Cell titer glo assay in presence of 10% fetal bovine serum. The format is functional, cell-based. The essentials:
as §1

Assay [10] relates to MEF. Briefly: Cytotoxicity against mouse MEF cells expressing mcl-1 fl/fl at 10 uM after 24 hrs by Cell titer glo assay in presence of 10% fetal bovine serum. The format is functional, cell-based.
Assay [11] has as its target T2, Bcl-2-like protein 1. Briefly: Binding affinity to Bcl-Xl assessed as association rate constant by surface plasmon resonance assay. Summed up:
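Biacore SPR direct binding. Anti-GST antibody amine-coupled to CM5 chip (~10000 RU); GST-Bcl-xL captured (~1200 RU), fresh protein each cycle. Compound series injected at 90 μL/min, 25 °C; association 95 s, dissociation 240 s. Phosphate/NaCl/EDTA/Tween buffer with 5% DMSO, pH 7.4. Double referencing and DMSO solvent correction; fit to one-to-one model with mass transport for k_a, k_d.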
(In general: SPR reads the build-up and loss of mass on a sensor chip optically.)

The subject of assay [12] is MEF. Briefly: Cytotoxicity against mouse MEF cells expressing mcl-1 fl/fl after 24 hrs by Cell titer glo assay in presence of 10% fetal bovine serum. In kind it is functional, cell-based. Summed up: as §1

Calls of active or inactive are those of the source. The rule behind the calls is not given here.

Chain of Apoptosis regulator Bcl-2 (P10415 whole entry): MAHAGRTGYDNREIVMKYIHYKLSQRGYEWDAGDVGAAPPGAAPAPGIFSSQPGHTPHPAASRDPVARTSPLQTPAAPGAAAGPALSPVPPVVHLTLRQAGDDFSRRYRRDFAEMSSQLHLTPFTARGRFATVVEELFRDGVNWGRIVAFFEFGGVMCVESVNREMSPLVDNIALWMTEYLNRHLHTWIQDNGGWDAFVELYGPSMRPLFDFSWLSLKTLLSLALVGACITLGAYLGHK
Chain of Induced myeloid leukemia cell differentiation protein Mcl-1 (Q07820 whole entry): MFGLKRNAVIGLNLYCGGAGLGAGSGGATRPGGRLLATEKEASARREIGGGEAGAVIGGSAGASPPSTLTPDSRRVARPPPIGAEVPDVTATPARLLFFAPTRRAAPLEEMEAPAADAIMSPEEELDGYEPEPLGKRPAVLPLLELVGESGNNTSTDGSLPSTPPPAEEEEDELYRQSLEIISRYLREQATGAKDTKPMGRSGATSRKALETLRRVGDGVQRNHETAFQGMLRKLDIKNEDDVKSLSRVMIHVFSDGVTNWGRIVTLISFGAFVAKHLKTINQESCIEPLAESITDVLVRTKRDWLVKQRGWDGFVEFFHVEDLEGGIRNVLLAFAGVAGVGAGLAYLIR

One may read the IC50 as the concentration that gives 50% inhibition. Read a low IC50 as higher potency. For orientation: EC50 means the midpoint of the concentration-response curve. As to `CN(C)CC[C@H](CSc1ccccc1)Nc1ccc(S(=O)(=O)Nc2ncnc3cc(N4CCN(CC5=C(c6ccc(Cl)cc6)CCC(C)(C)C5)CC4)ccc23)cc1[N+](=O)[O-]`, the half-maximal inhibitory concentration (IC50) in assay [1] is above 1000 nM; at Bcl-2-like protein 2, 540 nM; in assay [5] it was 12 nM. Also, the concentration giving a half-maximal response (EC50) is 61 nM in the assay on MEF [2], 1610 nM in the assay with MEF [3], 4300 nM in the assay with MEF [4] and 16 nM in the assay with MEF [6].

For `O=C(NS(=O)(=O)c1ccc(NCCSc2ccccc2)c([N+](=O)[O-])c1)c1ccc(-c2ccc(F)cc2)cc1`, the IC50 at Bcl-2-like protein 1 [7] is 1500 nM.

Take `CC1(C)CCC(c2ccc(Cl)cc2)=C(CN2CCN(c3ccc4c(NS(=O)(=O)c5ccc(N[C@H](CCN6CCOCC6)CSc6ccccc6)c([N+](=O)[O-])c5)ncnc4c3)CC2)C1`: the results for the IC50 (in assay [1]; on Bcl-2-like protein 2; in assay [5]) were above 1000 nM, above 1000 nM and 21 nM, respectively. The EC50 with MEF [2] was 222 nM; in the assay on MEF [3], above 10000 nM; in the assay with MEF [4], above 10000 nM; with MEF [6], 38 nM.

For the compound `O=S(=O)(Nc1ncnc2cc(N3CCN(Cc4ccccc4-c4ccc(Cl)cc4)CC3)ccc12)c1ccc(N[C@H](CCN2CCOCC2)CSc2ccccc2)c(S(=O)(=O)C(F)(F)F)c1`, the concentration giving a half-maximal response (EC50) with NCI-H889 was 820 nM; in the assay on NCI-H1963, 400 nM; in [8] it was 630 nM; with MEF [2] it was 149 nM; with MEF [3], above 10000 nM; in the assay with MEF [4] it was above 10000 nM. For the same compound, in the assay on MEF [6], the EC50 is 22.4 nM. In addition, the figures for the IC50 (in [1]; on Bcl-2-like protein 2; in assay [5]) were above 1000 nM, above 1000 nM and 81 nM, respectively.

Take `O=[N+]([O-])c1cc(S(=O)(=O)Nc2ncnc3cc(N4CCN(Cc5ccccc5-c5ccc(Cl)cc5)CC4)ccc23)ccc1N[C@H](CCN1CCOCC1)CSc1ccccc1`: the EC50 with NCI-H889 is 1300 nM; with NCI-H1963, 1400 nM; in assay [8], 3700 nM; in the assay with MEF [2] it was 190 nM; in the assay with MEF [3] it was above 10000 nM; with MEF [4], above 10000 nM. The EC50 in the assay with MEF [6] is 24.8 nM. In addition, the results for the IC50 (in [1]; at Bcl-2-like protein 2; in assay [5]) were above 1000 nM, above 1000 nM and 21 nM, respectively.

With `CN(C)CC[C@H](CSc1ccccc1)Nc1ccc(S(=O)(=O)NC(=O)c2ccc(N3CCN(Cc4ccccc4-c4ccc(Cl)cc4)CC3)cc2)cc1[N+](=O)[O-]` [ABT 737], the concentration giving a half-maximal response (EC50) in the assay with MEF [2] was 51 nM; in the assay with MEF [9] it was 51 nM; in the assay on MEF [3], above 10000 nM; in the assay with MEF [4] it was above 10000 nM; with MEF [6], 2.03 nM. Besides, in the assay on MEF [10], the result was inactive. Besides, at Bcl-2-like protein 1 [11], the Ka was 7.9 ×10⁵ /M/s.

Turning to `CN(C)CC[C@H](CSc1ccccc1)Nc1ccc(S(=O)(=O)Nc2ncnc3cc(N4CCN(CC5=C(c6ccc(Cl)cc6)CCC(C)(C)C5)CC4)ccc23)cc1S(=O)(=O)C(F)(F)F`, the IC50 in assay [1] was above 1000 nM; at Bcl-2-like protein 2 it was 275 nM; in assay [5], 5 nM. Besides, the EC50 in the assay on MEF [2] was found to be 37.2 nM; with MEF [3] it was 2650 nM; in the assay with MEF [4], 5460 nM; with MEF [6] it was 11.6 nM.

Consider `CN(C)CC[C@H](CSc1ccccc1)Nc1ccc(S(=O)(=O)Nc2ncnc3cc(N4CCN(Cc5ccccc5-c5ccc(Cl)cc5)CC4)ccc23)cc1[N+](=O)[O-]`, for which the EC50 with NCI-H889 came out at 210 nM; with NCI-H1963, 170 nM; in assay [8], 610 nM; in the assay with MEF [2], 110 nM; in the assay on MEF [9], 110 nM; in the assay on MEF [3] it was 1680 nM. Further, the EC50 in the assay on MEF [4] was 5820 nM; with MEF [12], 5800 nM; with MEF [6] it was 40 nM. For the same compound, the IC50 in assay [1] was above 1000 nM; at Bcl-2-like protein 2, 440 nM; in [5], 8.7 nM. Moreover, on Bcl-2-like protein 1 [11], the Ka is 1.9 ×10⁵ /M/s.

Take `CC1(C)CCC(c2ccc(Cl)cc2)=C(CN2CCN(c3ccc(C(=O)NS(=O)(=O)c4ccc(N[C@H](CCN5CCOCC5)CSc5ccccc5)c(S(=O)(=O)C(F)(F)F)c4)cc3)CC2)C1` [NAVITOCLAX]: the EC50 with NCI-H889 came out at 120 nM; in the assay with NCI-H1963, 51 nM; in [8], 80 nM.

For the compound `CN(C)CC[C@H](CSc1ccccc1)Nc1ccc(S(=O)(=O)Nc2ncnc3cc(N4CCN(Cc5ccccc5-c5ccc(Cl)cc5)CC4)ccc23)cc1S(=O)(=O)C(F)(F)F`, the results for the half-maximal inhibitory concentration (IC50) (in assay [1]; on Bcl-2-like protein 2; in assay [5]) were above 1000 nM, 245 nM and 13 nM, respectively.

Regarding `CC1(C)CCC(c2ccc(Cl)cc2)=C(CN2CCN(c3ccc4c(NS(=O)(=O)c5ccc(N[C@H](CCN6CCOCC6)CSc6ccccc6)c(S(=O)(=O)C(F)(F)F)c5)ncnc4c3)CC2)C1`, the 50% inhibitory concentration (IC50) in [1] is above 1000 nM; at Bcl-2-like protein 2, above 1000 nM; in assay [5], 84 nM. The EC50 in the assay with MEF [2] was 328 nM; in the assay on MEF [3], above 10000 nM; with MEF [4], above 10000 nM; with MEF [6], 37.2 nM.
